Data: ChEMBL document CHEMBL1817552, “Isolation, identification, and biological evaluation of HIF-1-modulating compounds from Brazilian green propolis” (Bioorg Med Chem, 2011)
Blank lines part the entries; values can stand above or below the compound they belong to. Calls of active or inactive are those of the source. No cut-off for these calls is given here.

How the values were obtained:
[1] = tested on: HEK293; assay: Modulation of HIF1 expressed in HEK293 cells assessed as luciferase activity under hypoxic condition at 50 uM after 24 hrs by luminometer analysis relative to hypoxic control; assay type: cell-based
How it was run: (§1)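 HEK293 stable clone carrying a luciferase reporter driven by a 68-bp ENO1 hypoxia response element upstream of the SV40 promoter, seeded at 8 × 10^4 cells/well. After 24 h, compound added; 1 h later cells moved to 1% O2 hypoxia for 24 h. Luciferase read by luminometer, expressed as ratio to hypoxic control. Final DMSO 0.5%; triplicate wells.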

[2] = tested on: HCT-116; assay: Cytotoxicity against human HCT116 cells assessed as cell viability under normoxic condition at 100 uM after 24 hrs by MTT assay; assay type: functional
How it was run: (§2)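 HCT116 cells seeded at 6.0 × 10^3 cells/well in McCoy's 5A with 10% FBS and antibiotics, grown 24 h, then exposed to compound for 24 h under normoxia (20% O2) or hypoxia (1% O2, 94% N2, 5% CO2, 37 °C). MTT 0.5 mg/mL added for 4 h at 37 °C, cells lysed in DMSO, absorbance read at 570 nm. Final DMSO 1.0% (v/v).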

[3] = Solubility of the compound in dimethylsulfoxide; assay type: physicochemical
[4] = tested on: HCT-116; assay: Cytotoxicity against human HCT116 cells assessed as cell viability under normoxic condition at 200 uM after 24 hrs by MTT assay; assay type: functional; how it was run: as §2
[5] = Antiangiogenic activity in 3-day-old embryonated chicken eggs at 300 ng/CAM measured on 7th embryonic day by CAM assay; assay type: functional, Gallus gallus, Egg
[6] = tested on: HCT-116; assay: Inhibition of HIF1alpha expression in human HCT116 cells under hypoxic condition after 4 hrs by immunoblotting; assay type: functional, cell-based
How it was run: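 HCT116 cells at 4 × 10^6 per dish, grown 24 h, then exposed 4 h under hypoxia (1% O2) or normoxia (20% O2). Lysed on ice in Tris/SDS/deoxycholate buffer with protease and phosphatase inhibitors; 120 µg protein per lane on 7% SDS-PAGE. Probed with mouse anti-human HIF-1α (1:500) and β-actin control; HRP secondary, chemiluminescence quantitation.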

[7] = Modulation of HIF1 expressed in HEK293 cells assessed as luciferase activity under hypoxic condition after 24 hrs by luminometer analysis; assay type: cell-based; settings: HEK293, 24 h
[8] = tested on: HCT-116; assay: Cytotoxicity against human HCT116 cells assessed as cell viability under hypoxic condition at 200 uM after 7 days by clonogenic assay; assay type: functional
How it was run: (§3)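 HCT116 cells plated at 3.0 × 10^2 cells per dish and treated 24 h under normoxia (20% O2) or hypoxia (1% O2). On day 7 colonies were washed with PBS, fixed in methanol 30 min at room temperature, stained with Giemsa over 3 h, then counted.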

[9] = target: T1, Hypoxia inducible factors; HIF-1-alpha, HIF-2-alpha (Homo sapiens) (UniProt Q16665+Q99814); assay: Inhibition of HIF1-dependent GLUT1 mRNA expression in human HCT116 cells under hypoxic condition at 50 uM after 24 hrs by RT-PCR analysis; assay type: cell-based; settings: HCT-116
How it was run: (§4)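 HCT116 cells seeded at 1 × 10^6 per dish in McCoy's 5A/10% FBS, grown 24 h, then treated 24 h under hypoxia (1% O2) or normoxia. Total RNA extracted directly after treatment. Real-time RT-PCR run as 95 °C 30 s, then 40 cycles of 95 °C 5 s and 60 °C 30 s. Normalized to 18S rRNA, relative expression by 2^-ΔΔCT; mean ± SD.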

[10] = tested on: HCT-116; assay: Cytotoxicity against human HCT116 cells assessed as cell viability under hypoxic condition at 200 uM after 24 hrs by MTT assay; assay type: functional; how it was run: as §2
[11] = target: T1, Hypoxia inducible factors; HIF-1-alpha, HIF-2-alpha (Homo sapiens); assay: Inhibition of HIF1-dependent VEGFA mRNA expression in human HCT116 cells under hypoxic condition at 50 uM after 24 hrs by RT-PCR analysis; assay type: cell-based; settings: HCT-116; how it was run: as §4
[12] = target: T1, Hypoxia inducible factors; HIF-1-alpha, HIF-2-alpha (Homo sapiens); assay: Inhibition of HIF1-dependent HK2 mRNA expression in human HCT116 cells under hypoxic condition at 50 uM after 24 hrs by RT-PCR analysis; assay type: cell-based; settings: HCT-116; how it was run: as §4
[13] = tested on: HCT-116; assay: Cytotoxicity against human HCT116 cells assessed as cell viability under normoxic condition at 200 uM after 7 days by clonogenic assay; assay type: functional; how it was run: as §3
[14] = tested on: HCT-116; assay: Cytotoxicity against human HCT116 cells assessed as cell viability under normoxic condition at 50 uM after 24 hrs by MTT assay; assay type: functional
[15] = tested on: HCT-116; assay: Cytotoxicity against human HCT116 cells assessed as cell viability under hypoxic condition at 50 uM after 7 days by clonogenic assay; assay type: functional
[16] = tested on: HCT-116; assay: Cytotoxicity against human HCT116 cells assessed as cell viability under hypoxic condition at 50 uM after 24 hrs by MTT assay; assay type: functional; how it was run: as §2
[17] = tested on: HCT-116; assay: Cytotoxicity against human HCT116 cells assessed as cell viability under normoxic condition at 50 uM after 7 days by clonogenic assay; assay type: functional
[18] = tested on: HEK293; assay: Modulation of HIF1 expressed in HEK293 cells assessed as luciferase activity under hypoxic condition at 30 uM after 24 hrs by luminometer analysis relative to hypoxic control; assay type: cell-based; how it was run: as §1
[19] = tested on: HCT-116; assay: Cytotoxicity against human HCT116 cells assessed as cell viability under normoxic condition after 24 hrs by MTT assay; assay type: functional, cell-based; settings: HCT-116, 24 h; how it was run: as §2

SMILES: CC(C)(C)c1cc(/C=C/C(=O)O)cc(C(C)(C)C)c1O
Ratio [1]: 0.77
Activity [2]: 108.4%

solubility [3]: Insoluble
SMILES: C=C(C)[C@@H]1CC[C@]2(C)CC[C@]3(C)[C@H](CC[C@@H]4[C@@]5(C)CC[C@H](OC(=O)C[C@H](O)CCCCCCCCCCCCC)C(C)(C)[C@@H]5CC[C@]43C)[C@@H]12

SMILES: COc1ccc(/C=C/C(=O)O)cc1CC=C(C)C
Ratio [1]: 0.82
Activity [2]: 95.7%

SMILES: C=CCc1cc(/C=C/C(=O)O)ccc1O
Ratio [1]: 0.9
Activity [2]: 98.4%

SMILES: O=C(O)/C=C/c1ccc(OC(=O)CCc2ccccc2)cc1
Ratio [1]: 1.08

SMILES: CC(C)=CCc1cc(/C=C/C(=O)O)cc(CC=C(C)C)c1O [ARTEPILLIN]
Ratio [1]: 1.09
Activity [4]: 53.3%
inhibition (INH) [5]: 80.9%

IC50 [7]: 77.4 µM
inhibition [9]: Active
inhibition [11]: Active
inhibition [12]: Active
SMILES: CC(C)=CCc1cc(/C=C/C(=O)O)ccc1OC(=O)CCc1ccccc1 [BACCHARIN]
Ratio [1]: 0.52
Activity [4]: 58.2%
inhibition [6]: Dose-dependent effect
Activity [8]: 74%
inhibition (INH) [5]: 83.2%
Activity [10]: 69.4%
Activity [13]: 74.8%

SMILES: COc1ccc(-c2oc3cc(O)c(OC)c(O)c3c(=O)c2O)cc1 [BETULETOL]
Activity [14]: 69%
Activity [15]: 90.3%
Activity [16]: 86.8%
inhibition (INH) [5]: 46.7%
Activity [17]: 96.8%

SMILES: O=C(O)/C=C/c1ccc(O)cc1 [COUMARIC ACID]
Ratio [1]: 0.93
Activity [2]: 99.3%

IC50 [7]: 25.6 µM
inhibition [9]: Active
inhibition [11]: Active
inhibition [12]: Active
SMILES: CC(C)=CCc1cc(/C=C/C(=O)O)ccc1O [DRUPANIN]
Ratio [1]: 0.36
Activity [4]: 127.1%
inhibition [6]: Dose-dependent effect
Activity [8]: 101.2%
inhibition (INH) [5]: 84.3%
Activity [10]: 146%
Activity [13]: 105.8%

SMILES: COc1ccc(-c2oc3cc(O)cc(O)c3c(=O)c2O)cc1 [KAEMPFERIDE]
Activity [14]: 102.5%
Activity [15]: 87.6%
Activity [16]: 173.3%
inhibition (INH) [5]: 39.5%
Activity [17]: 79.9%

SMILES: COC(=O)/C=C/c1ccc(OC)c(CC=C(C)C)c1 [PALICATIN B METHYL ETHER]
Ratio [18]: 1.17
IC50 [19]: 37.6 µM

SMILES: COC(=O)/C=C/c1ccc(O)c(CC=C(C)C)c1 [PLICATIN B]
IC50 [19]: 10.6 µM
